The array DNA melting data of Ke et al. (doi:10.1101/2024.01.08.574731)

What was measured:
[1] = folding enthalpy; higher = less favourable; fluorescence melt of hairpins on a sequencing array, two-state fit; details: sodium 0.088 M
In short: (§1)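 To match UV melts, fitted temperatures were raised by 9.35 °C. These fits were bootstrapped two-state models that gave melting temperature and folding enthalpy, combined by inverse variance over four replicates. The input was normalised Cy3 fluorescence of library hairpins with annealed Cy3 and quencher oligos on a sequenced MiSeq flow cell, imaged in 50 mM Na-HEPES pH 8.0, 25 mM NaCl in 2.5 °C steps up to 60 °C.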

[2] = melting temperature; fluorescence melt of hairpins on a sequencing array, two-state fit, raised by 9.35 °C to match UV melts; details: sodium 0.088 M
In short: as §1

Sequence	folding enthalpy [1]	Tm [2]
GCGAGTCGAAAGACACGC (((.(((....))).)))	-38.4 kcal/mol	66.6 °C
GCGAGTGGAAACACTCAC (.(((((....))))).)	-14 kcal/mol	45.7 °C
GCGAGTGGAAACGTTCGC ((((..(....)..))))	-24.6 kcal/mol	45.5 °C
GCGAGTTGTCGC ((((....))))	-15.5 kcal/mol	50.9 °C
GCGATACCTCGC ((((....))))	-24.9 kcal/mol	51.4 °C
GCGATAGGTCGC ((((....))))	-24.5 kcal/mol	51.4 °C
GCGATATCTCGC ((((....))))	-20.5 kcal/mol	48.5 °C
GCGATATGTCGC ((((....))))	-26.4 kcal/mol	55 °C
GCGATCAATCGC ((((....))))	-24.9 kcal/mol	51.1 °C
GCGATCACTCGC ((((....))))	-26 kcal/mol	47.2 °C
GCGATCAGTCGC ((((....))))	-23.2 kcal/mol	49.3 °C
GCGATCCGAAAGGAACGC (((.(((....))).)))	-40 kcal/mol	66.8 °C
GCGATCGAAAGATTGCGC ((((((....)))..)))	-39.6 kcal/mol	57.2 °C
GCGATCGCTCGC ((((....))))	-24.2 kcal/mol	49.6 °C
GCGATCTGTCGC ((((....))))	-33.5 kcal/mol	51.6 °C
GCGATGCGAAAGCAATGC ((..(((....)))..))	-18.2 kcal/mol	53.1 °C
GCGATGCGAAAGCAGGGC ((..(((....)))..))	-20.4 kcal/mol	61.4 °C
GCGATGCGAAAGCGTTGC ((.(.((....)).).))	-25.9 kcal/mol	57.2 °C
GCGATTAATCGC ((((....))))	-29.4 kcal/mol	56.1 °C
GCGATTCGAAAGAACGC (((.(((....))))))	-30.2 kcal/mol	52.8 °C
GCGATTGATCGC ((((....))))	-31.5 kcal/mol	53.1 °C
GCGATTGGAAACAATCAC (.(((((....))))).)	-19.7 kcal/mol	40 °C
GCGATTGGAAACAATCGC (((((((....)))))))	-39.5 kcal/mol	69 °C

Sequence	folding enthalpy [1]	Tm [2]
GCGATTGGAAACAGTCGC ((((.((....)).))))	-42 kcal/mol	54.2 °C
GCGATTGGAAACGATCGC (((((.(....).)))))	-49 kcal/mol	56.4 °C
GCGCAAACGAAAGTTCGC (((..(((....))))))	-22.6 kcal/mol	46.7 °C
GCGCACGAAAGTGTTCGC ((((((....)))..)))	-22.1 kcal/mol	48.2 °C
GCGCACGGAAACGTGCAC (.(((((....))))).)	-10.1 kcal/mol	52.2 °C
GCGCAGCGAAAGCAACGC (((..((....))..)))	-10.2 kcal/mol	49.6 °C
GCGCAGCGAAAGCAGTGC ((.(.((....)).).))	-12 kcal/mol	54.4 °C
GCGCAGCGAAAGCGACGC (((..((....))..)))	-15.8 kcal/mol	57.6 °C
GCGCAGCGAAAGCGCCGC (((..((....))..)))	-13.1 kcal/mol	59.4 °C
GCGCAGCGAAAGCGGGGC ((.(.((....)).).))	-14.3 kcal/mol	57.6 °C
GCGCAGCGAAAGCTAGGC ((..(((....)))..))	-5.67 kcal/mol	39.7 °C
GCGCAGCGAAAGCTCGC (((.(((....))))))	-15.8 kcal/mol	63.3 °C
GCGCAGCGAAAGCTCGGC ((..(((....)))..))	-7.59 kcal/mol	40.3 °C
GCGCAGCGAAAGCTTAGC ((..(((....)))..))	-9.17 kcal/mol	40.5 °C
GCGCAGCGAAAGCTTGGC ((..(((....)))..))	-6.35 kcal/mol	38.5 °C
GCGCAGGGAAACCCGCGC ((((.((....)).))))	-34 kcal/mol	66.8 °C
GCGCAGGGAAACCTGTGC ((.((((....)))).))	-28 kcal/mol	57.7 °C
GCGCATCCGAAAGGACGC (((..(((....))))))	-20.5 kcal/mol	50.2 °C
GCGCATGGAAACGTGTGC ((.((.(....).)).))	-36.7 kcal/mol	46.6 °C
GCGCCAGGAAACCGACGC (((.(.(....).).)))	-29.5 kcal/mol	39.4 °C
GCGCCCGAAAGGGAACGC ((((((....)))..)))	-33.4 kcal/mol	54.7 °C
GCGCCCGAAAGGGATCGC ((((((....)))..)))	-20.4 kcal/mol	51.8 °C
GCGCCCGAAAGGGCCCGC ((((((....)))..)))	-9.91 kcal/mol	44.7 °C

Sequence	folding enthalpy [1]	Tm [2]
GCGCCCGAAAGGGTACGC ((((((....)))..)))	-27.4 kcal/mol	55.1 °C
GCGCCCGCGAAAGCGCGC (((..(((....))))))	-16.2 kcal/mol	58.5 °C
GCGCCGCGAAAGCAACGC (((..((....))..)))	-18.1 kcal/mol	51.1 °C
GCGCCGCGAAAGCAGAGC ((.(.((....)).).))	-27.8 kcal/mol	66.7 °C
GCGCCGCGAAAGCCACGC (((..((....))..)))	-17.4 kcal/mol	50.1 °C
GCGCCGCGAAAGCCGAGC ((.(.((....)).).))	-18.9 kcal/mol	50.5 °C
GCGCCGCGAAAGCGAGGC ((..(((....)))..))	-13.7 kcal/mol	54.8 °C
GCGCCGCGAAAGCGCTGC ((..(((....)))..))	-15.6 kcal/mol	61.1 °C
GCGCCGCGAAAGCGTAGC ((..(((....)))..))	-13.5 kcal/mol	59.1 °C
GCGCCGCGAAAGCTACGC (((..((....))..)))	-20.9 kcal/mol	53.5 °C
GCGCCGCGAAAGCTGGGC ((.(.((....)).).))	-16.1 kcal/mol	57 °C
GCGCCGGCGAAAGCCCGC (((..(((....))))))	-15.2 kcal/mol	55.5 °C
GCGCCTCCGAAAGGACGC (((..(((....))))))	-25.2 kcal/mol	50.1 °C
GCGCCTCGAAAGAGACGC (((.(((....))).)))	-25.5 kcal/mol	59.4 °C
GCGCCTGCGAAAGCACGC (((..(((....))))))	-16.7 kcal/mol	47.7 °C
GCGCCTGGAAACAGACGC (((.(((....))).)))	-29.4 kcal/mol	55.8 °C
GCGCCTTCGAAAGAACGC (((..(((....))))))	-19.2 kcal/mol	38.6 °C
GCGCGAACGAAAGTTCGC (((..(((....))))))	-6.27 kcal/mol	68.4 °C
GCGCGACGAAAGTCTCGC (((.(((....))).)))	-34.3 kcal/mol	60.6 °C
GCGCGAGGAAACTTGCGC ((((.((....)).))))	-38.1 kcal/mol	65.6 °C
GCGCGCGAAAGCGTTCGC ((((((....)))..)))	-14.6 kcal/mol	53.3 °C
GCGCGGCGAAAGCACCGC (((..((....))..)))	-16.6 kcal/mol	56.1 °C
GCGCGGCGAAAGCCCCGC (((.(((....))).)))	-37.7 kcal/mol	59.4 °C

Sequence	folding enthalpy [1]	Tm [2]
GCGCGGCGAAAGCGGGGC ((.(.((....)).).))	-27.7 kcal/mol	64.4 °C
GCGCGGCGAAAGCTGAGC ((.(.((....)).).))	-31.1 kcal/mol	63.2 °C
GCGCGGCGAAAGCTTCGC (((..((....))..)))	-20.8 kcal/mol	55.8 °C
GCGCGGGGAAACCCACGC (((.(((....))).)))	-35 kcal/mol	61.6 °C
GCGCGTACGAAAGTACGC (((..(((....))))))	-6.65 kcal/mol	63.2 °C
GCGCTACGAAAGTAACGC (((.(((....))).)))	-41.1 kcal/mol	56.5 °C
GCGCTAGCGAAAGCTCGC (((..(((....))))))	-10.7 kcal/mol	45.4 °C
GCGCTAGGAAACCAACGC (((.(.(....).).)))	-10.5 kcal/mol	28.6 °C
GCGCTAGGAAACCAGCAC (.(((.(....).))).)	-9.67 kcal/mol	26.8 °C
GCGCTAGGAAACTAGCAC (.(((((....))))).)	-15.4 kcal/mol	44 °C
GCGCTAGGAAACTAGTGC ((.((((....)))).))	-44.7 kcal/mol	53.3 °C
GCGCTCACGAAAGTGCGC (((..(((....))))))	-37.8 kcal/mol	60 °C
GCGCTCCCGAAAGGGCGC (((..(((....))))))	-35 kcal/mol	62.2 °C
GCGCTCCGAAAGGACCGC (((.(((....))).)))	-44.6 kcal/mol	53 °C
GCGCTCGAAAGAGACCGC ((((((....)))..)))	-21.8 kcal/mol	44.9 °C
GCGCTCGAAAGAGCCGC ((((((....))).)))	-18.7 kcal/mol	62.4 °C
GCGCTCGAAAGAGTACGC ((((((....)))..)))	-25.6 kcal/mol	50 °C
GCGCTGCGAAAGCACGC (((.(((....))))))	-17.6 kcal/mol	69.2 °C
GCGCTGCGAAAGCGACGC (((..((....))..)))	-26.8 kcal/mol	63.7 °C
GCGCTGCGAAAGCGGGGC ((.(.((....)).).))	-28.8 kcal/mol	67.8 °C
GCGCTGCGAAAGCTACGC (((..((....))..)))	-23 kcal/mol	55.8 °C
GCGCTGGGAAACCAGCAC (.(((((....))))).)	-11.9 kcal/mol	50.4 °C
GCGCTGGGAAACCAGTGC ((.((((....)))).))	-45.9 kcal/mol	60.6 °C
